Bioassay records from PubChem.
This is a sample that favours compounds with a hit; in the whole collection about 1.7% have one here.
Keap1 Nrf2 FP: disrupts human Keap1 binding to Nrf2 peptide | Q14145 | Keap1 Kelch-Nrf2 peptide fluorescence polarization, 1536-well | inhibition, % at 9.4 µM | 340,000 compounds, 0.15% hits; in the data active means inhibition above about 12%;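 further: human Keap1 Kelch domain with fluorescein labeled Nrf2 9mer peptide probe; 0% = neutral control wells and 100% = peptide positive control; higher means more block of Keap1 binding to Nrf2 peptide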
CAL PDZ FP-1: inhibitors of human CAL PDZ peptide binding; 300,000 compounds, 0.92% hits; purified CAL PDZ, TMR-peptide fluorescence polarization, 1 h; Q9HD26; inhibition, % at 24.9 µM;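 active means mean inhibition of at least 30% with at least half of replicates also reaching 30%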;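 further: 0% = DMSO neutral control and 100% = excess unlabeled competitor peptide PRC23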
CAL PDZ FP-2: human CAL PDZ-peptide interaction inhibition. 330,000 compounds, 0.02% hits. inhibition, % at 20 µM. AID 504414. purified CAL PDZ, TMR-peptide fluorescence polarization, 1 h. Q9HD26;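 active means highest replicate inhibition of at least 40%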;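 further: plate controls were DMSO neutral control wells for no effect and unlabeled competitor peptide control wells for full effect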
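Read-out basis: mP drop reported as inhibition | Assay system: Tagged CAL PDZ protein CerCALP, purified | Benchmarks: Unlabelled peptide for full inhibition, DMSO wells as neutral | Schedule: 1 h incubation at room temperature before polarization reading | Buffer or medium: Sodium phosphate/NaCl buffer pH 7.4 with TCEP, IgG, Thesit | Doses: Single point, 20 µM | Measured by: Fluorescence polarization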
APOBEC3G inh: blocks human APOBEC3G single-stranded DNA deamination. inhibition, % at 20 µM. recombinant A3G, ssDNA deamination FAM/TAMRA fluorescence. Q9HC16. AID 493012. 330,000 compounds, 0.28% hits;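 active means inhibition of at least 40% at 20 µM, with no more than 30% in the related APOBEC3A deaminase screen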;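 further: plate controls were DMSO wells with A3G for no effect and wells lacking A3G enzyme for full effect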
Target sequence (Q9HC16 whole entry, looked up): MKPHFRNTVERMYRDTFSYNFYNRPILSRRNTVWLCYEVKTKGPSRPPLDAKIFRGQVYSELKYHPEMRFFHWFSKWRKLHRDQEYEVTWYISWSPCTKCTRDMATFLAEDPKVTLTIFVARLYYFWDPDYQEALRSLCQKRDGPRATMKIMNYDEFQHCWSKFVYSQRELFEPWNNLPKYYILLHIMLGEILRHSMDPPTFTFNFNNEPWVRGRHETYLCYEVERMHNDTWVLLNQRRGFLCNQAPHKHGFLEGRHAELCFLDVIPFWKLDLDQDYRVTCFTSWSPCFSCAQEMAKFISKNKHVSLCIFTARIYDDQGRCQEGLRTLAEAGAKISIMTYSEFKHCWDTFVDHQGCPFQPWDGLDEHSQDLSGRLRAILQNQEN
APOBEC3A inh: inhibitors of human APOBEC3A DNA deaminase; P31941; recombinant A3A, FAM/TAMRA ssDNA deamination fluorescence; inhibition, % at 20 µM; 330,000 compounds, 0.41% hits;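 active means at least 40% inhibition at 20 µM here, with at most 30% in a related deaminase screen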;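 further: plate controls were A3A with DMSO for no effect and wells lacking A3A enzyme for full effect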
Target sequence (P31941 whole entry, looked up): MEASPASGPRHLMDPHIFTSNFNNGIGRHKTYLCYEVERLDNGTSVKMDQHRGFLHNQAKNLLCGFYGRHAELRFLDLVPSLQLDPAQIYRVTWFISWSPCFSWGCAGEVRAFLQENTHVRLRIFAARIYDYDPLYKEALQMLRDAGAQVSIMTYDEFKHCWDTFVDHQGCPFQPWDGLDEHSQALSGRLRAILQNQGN
LANA DNA inh: blocks KSHV LANA C-terminal domain binding to DNA | MBP-C-LANA/FAM-LBS DNA binding, fluorescence polarization | inhibition, % at 9 µM | 340,000 compounds, 0.078% hits;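 active means highest replicate inhibition at or above 60% at 9 µM, even if other replicates fall short; inactive means all replicates below 60% inhibition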;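 further: 0% = neutral control wells and 100% = 4 µM acridine orange control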
APOBEC3A confirm: confirmation of human APOBEC3A DNA deaminase inhibitors; 1,400 compounds, 63% hits; shares compounds with APOBEC3A inh; inhibition, % at 20 µM; recombinant A3A, ssDNA deaminase UDG fluorescence assay;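 active means inhibition reaching a set limit, 80% of the first screen's cutoff, at 20 µM in any replicate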;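 further: plate controls were DMSO wells with A3A for no effect and wells lacking A3A enzyme for full effect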
UDG A3A counter: inhibits UDG, flagging false APOBEC3A inhibitors; shares compounds with APOBEC3A inh; UDG counterscreen, FAM/TAMRA uracil oligo fluorescence; inhibition, % at 20 µM; 1,000 tested, under 10 active; AID 504714; call rule not given here
* hit, by the source's call; . = no result given.

SMILES	Keap1 Nrf2 FP	CAL PDZ FP-1	CAL PDZ FP-2	APOBEC3G inh	APOBEC3A inh	LANA DNA inh	APOBEC3A confirm	others
CS/C(N)=N/N=C/c1c(O)ccc2ccccc12	2	-2	-1	23	58*	0	27
CCc1noc(C)c1C(=O)Nc1nc(-c2ccc(OC)cc2OC)cs1	-8	-1	-1	-7	0	-1	.
CCCCc1c(CCC)c(=N)c2ccccc2n1C	-2	-3	-1	25	42*	-2	83*	UDG A3A counter=4
CCCNc1c(F)c(F)c2c(C)c3ccccc3nc2c1F	4	3	0	-3	42*	2	-9	UDG A3A counter=-18
CC(C)=CCCC1=CCC2C(=O)NNC(=O)C2C1 (centres undefined)	-3	-3	0	-7	58*	1	-1	UDG A3A counter=2
CCc1ccc(NS(=O)(=O)c2ccc(C)c(C(=O)N3CCOCC3)c2)cc1	-3	0	-3	15	75*	-1	91*	UDG A3A counter=-5
CCOc1ccc(-c2nnn(CC(=O)N3CCCC3)n2)cc1OCC	3	3	-3	-5	3	0	.
Cc1ccc(C(=O)Nc2c(N)nc(SCC(=O)NCC3CCCO3)[nH]c2=O)cc1 (centres undefined)	-3	-2	-1	-2	-1	-1	.
Cc1ccc(S(=O)(=O)CCC(=O)OCC(=O)Nc2cc(S(=O)(=O)N3CCOCC3)ccc2C)cc1	-3	-10	-2	-9	0	1	.
Clc1ccc(OCCOCCN2CCc3ccccc3C2)c(Cl)c1	-3	-3	-1	-2	0	0	.
Cc1cccc(NCc2ccc(N(C)C)cc2)n1	-1	-2	1	-5	-4	0	.
CCOC(=O)C1=C(C)Nc2sc(C(=O)c3ccc(F)cc3)c(N)c2C1c1ccc(C(=O)OC)cc1 (centres undefined)	-7	2	0	-3	76*	0	-10	UDG A3A counter=-1
O=C(CNC(=O)OCc1ccccc1)Nc1ccc(F)cc1	1	9	0	20	67*	1	70*	UDG A3A counter=1
CCOC(=O)c1c(NC(=O)COC(=O)c2ccc(Cl)nc2)sc(C(=O)N(C)C)c1C	-4	-5	-5	-4	1	-1	.
O=C(CNC(=O)c1ccc2c(c1)OCCO2)N/N=C/c1ccc([N+](=O)[O-])cc1	-2	-2	-1	-5	-1	-2	.
C[N+]1(CCOC(=O)C2(c3ccccc3)CCCC2)CCCCC1	2	2	-3	23	64*	15	63*	UDG A3A counter=-3
C#Cc1ccc([C@@H]2C=C(C(=O)N3CCOCC3)O[C@H](OCC)[C@H]2CCCO)cc1	-6	-2	-1	-3	-3	-2	.
Cc1ccc(S(=O)(=O)Cc2ccc(C(=O)N3CCc4ccccc4C3)o2)cc1	-7	1	-1	11	41*	1	34*	UDG A3A counter=-3
Cc1ccc2c(c1)S/C(=C/c1ccc[n+](CCO)c1)N2C	-7	-2	18	15	56*	-1	88*	UDG A3A counter=2
CCCCN(C(=O)c1c(CC)noc1C)c1c(N)n(CCCC)c(=O)[nH]c1=O	-1	-3	-3	0	44*	0	23	UDG A3A counter=-2
OCC1(Cc2ccc(Cl)cc2)CCN(Cc2ccc3nsnc3c2)CC1	2	-6	-1	-6	-3	-1	.
O=C(CSc1n[nH]c(-c2ccncc2)n1)Nc1ccc(Cl)c(Cl)c1	2	.	-2	15	59*	-1	48*	UDG A3A counter=6
CCn1c(SCC(=O)NCc2ccccc2)nnc1C(CO)NC(=O)c1ccccc1 (centres undefined)	-2	.	-1	11	69*	3	62*	UDG A3A counter=-2
O=C(CSc1nnnn1-c1ccccc1)Nc1ccc(N2CCOCC2)c(Cl)c1	1	-2	-3	15	64*	0	55*	UDG A3A counter=-2
COC(=O)[C@H](C)N(Cc1ccc(Cl)c(Cl)c1)S(=O)(=O)CCN1CCN(c2ccccc2)CC1	0	0	-1	-1	-2	1	.
SMILES	Keap1 Nrf2 FP	CAL PDZ FP-1	CAL PDZ FP-2	APOBEC3G inh	APOBEC3A inh	LANA DNA inh	APOBEC3A confirm	others
Cn1c(=O)n(C)c2cc(S(=O)(=O)NCC(=O)O)ccc21	1	0	-2	-5	-3	0	.
CC(C)(C)N(NC(=O)Nc1ccc(Cl)c(Cl)c1)C(=O)c1ccccc1	-2	-3	-3	1	40*	0	3
COc1cc(OC)c(C(=O)CCCN2CCCC2)c(OC)c1	4	0	1	-5	0	0	.
CCN(CC)S(=O)(=O)c1ccc(N2CC(C(=O)Nc3cccc(C(=O)NC4CC4)c3)CC2=O)cc1 (centres undefined)	1	-3	0	.	.	1	.
Cc1cc(C)cc(NC(=O)COc2ccc(C(=S)N3CCOCC3)cc2)c1	3	-3	-1	-3	-1	0	.
CCOC(=O)C1CCCN(C(=O)c2ccc3oc(CCc4ccccc4)nc3c2)C1 (centres undefined)	1	-2	-2	-5	-4	1	.
COc1cc(-c2cc(C(=O)Nc3ccc(O)cc3)c3ccccc3n2)cc(OC)c1OC	-5	2	0	-6	-5	0	.
CCC(=O)/C=C1\Sc2ccc(OC)cc2N1CCO	-1	3	.	-2	1	1	.
COc1ccc(C(=O)NC(C)c2nnc(SCc3ccc(Cl)c(Cl)c3)n2C)cc1 (centres undefined)	1	1	0	16	57*	0	60*	UDG A3A counter=-2
CCN1C(=NCc2cc(OC)c(OC)c(OC)c2)N[C@@H](c2ccccc2)[C@H](C(=O)OC)[C@H]1C	.	.	.	29	75*	.	47*
O=C1C=C(O)c2c(O)cccc2C1=O	.	.	.	13	6	.	.
CC(=O)Nc1nnc(SCc2ccc(C(=O)Nc3ccccc3F)cc2)s1	3	.	0	19	48*	0	53*	UDG A3A counter=3
O=C1CCc2cc(S(=O)(=O)Nc3ccc(F)cc3)ccc2N1	-1	-1	1	0	1	1	.
Cc1ccc2c(O)c(C)c(=O)[nH]c2n1	-4	-3	0	-5	0	2	.
O=C(Nc1ccccc1)C(=O)c1c[nH]c2ccccc12	-1	-3	-1	-1	4	-2	.
O=C(Nc1ccccc1)c1ccc(CSc2ncccn2)cc1	-1	-4	-1	19	43*	-1	20
